Test results from PMC7744997 (Clinical Infectious Diseases: An Official Publication of …, 2020).

Test: Laboratory safety in RSV-infected infants
Assay type: in vivo, human
Procedure, shortened: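 Clinical laboratory tests were run in RSV-infected infants (>1 to ≤24 months) given oral drug or placebo once daily for 7 days. Abnormalities were graded with the DMID Pediatric Toxicity Tables (November 2007 version). Patients were followed for 28 days after randomisation.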

## CS(=O)(=O)CCCn1c(Cn2c(=O)n(CC(F)(F)F)c3ccncc32)cc2cc(Cl)ccc21 [JNJ-53718678]
All cohorts, n=37
  Hemoglobin Grade 1 (treatment-emergent worst toxicity grade): 2 (5) no. (%)
  Hemoglobin Grade 2 (treatment-emergent worst toxicity grade): 1 (3) no. (%)
  Hyperkalemia Grade 1 (treatment-emergent worst toxicity grade): 10 (27) no. (%)
  Hyperkalemia Grade 2 (treatment-emergent worst toxicity grade): 2 (5) no. (%)
  Hypoglycemia Grade 1 (treatment-emergent worst toxicity grade): 3 (8) no. (%)
  Hyponatremia Grade 2 (treatment-emergent worst toxicity grade): 3 (8) no. (%)
All, n=26
  Eosinophils/leukocytes: Above (treatment-emergent nongraded abnormality): 7 (27) no. (%)
  Eosinophils/leukocytes: Below (treatment-emergent nongraded abnormality): 1 (4) no. (%)
  Lymphocytes/leukocytes: Above (treatment-emergent nongraded abnormality): 6 (23) no. (%)
  Lymphocytes/leukocytes: Below (treatment-emergent nongraded abnormality): 1 (4) no. (%)
  Monocytes/leukocytes: Above (treatment-emergent nongraded abnormality): 5 (19) no. (%)
  Monocytes/leukocytes: Below (treatment-emergent nongraded abnormality): 3 (12) no. (%)
  Neutrophils/leukocytes: Above (treatment-emergent nongraded abnormality): 1 (4) no. (%)
  Neutrophils/leukocytes: Below (treatment-emergent nongraded abnormality): 6 (23) no. (%)
All, n=33
  Urea: Above (treatment-emergent nongraded abnormality): 1 (3) no. (%)
  Urea: Below (treatment-emergent nongraded abnormality): 5 (15) no. (%)
All, n=35
  Bicarbonate: Above (treatment-emergent nongraded abnormality): 3 (9) no. (%)
  Bicarbonate: Below (treatment-emergent nongraded abnormality): 6 (17) no. (%)
  Eosinophils: Above (treatment-emergent nongraded abnormality): 7 (20) no. (%)
  Eosinophils: Below (treatment-emergent nongraded abnormality): 0 no. (%)
All, n=36
  Lymphocytes: Above (treatment-emergent nongraded abnormality): 6 (17) no. (%)
  Lymphocytes: Below (treatment-emergent nongraded abnormality): 0 no. (%)
All, n=37
  Alkaline phosphatase: Above (treatment-emergent nongraded abnormality): 2 (5) no. (%)
  Alkaline phosphatase: Below (treatment-emergent nongraded abnormality): 3 (8) no. (%)
  Chloride: Above (treatment-emergent nongraded abnormality): 5 (14) no. (%)
  Chloride: Below (treatment-emergent nongraded abnormality): 1 (3) no. (%)
  Erythrocytes: Above (treatment-emergent nongraded abnormality): 4 (11) no. (%)
  Erythrocytes: Below (treatment-emergent nongraded abnormality): 3 (8) no. (%)
  Leukocytes: Above (treatment-emergent nongraded abnormality): 6 (16) no. (%)
High (cohorts 1d,2c,3c), n=4
  Eosinophils/leukocytes: Above (treatment-emergent nongraded abnormality): 1 (25) no. (%)
  Eosinophils/leukocytes: Below (treatment-emergent nongraded abnormality): 0 no. (%)
  Lymphocytes/leukocytes: Above (treatment-emergent nongraded abnormality): 1 (25) no. (%)
  Lymphocytes/leukocytes: Below (treatment-emergent nongraded abnormality): 0 no. (%)
  Monocytes/leukocytes: Above (treatment-emergent nongraded abnormality): 0 no. (%)
  Monocytes/leukocytes: Below (treatment-emergent nongraded abnormality): 0 no. (%)
  Neutrophils/leukocytes: Above (treatment-emergent nongraded abnormality): 0 no. (%)
  Neutrophils/leukocytes: Below (treatment-emergent nongraded abnormality): 0 no. (%)
High (cohorts 1d,2c,3c), n=8
  Bicarbonate: Above (treatment-emergent nongraded abnormality): 0 no. (%)
  Bicarbonate: Below (treatment-emergent nongraded abnormality): 3 (38) no. (%)
  Eosinophils: Above (treatment-emergent nongraded abnormality): 0 no. (%)
  Eosinophils: Below (treatment-emergent nongraded abnormality): 0 no. (%)
High (cohorts 1d,2c,3c), n=9
  Alkaline phosphatase: Above (treatment-emergent nongraded abnormality): 0 no. (%)
  Alkaline phosphatase: Below (treatment-emergent nongraded abnormality): 0 no. (%)
  Chloride: Above (treatment-emergent nongraded abnormality): 0 no. (%)
  Chloride: Below (treatment-emergent nongraded abnormality): 0 no. (%)
  Erythrocytes: Above (treatment-emergent nongraded abnormality): 0 no. (%)
  Erythrocytes: Below (treatment-emergent nongraded abnormality): 1 (11) no. (%)
  Hemoglobin Grade 1 (treatment-emergent worst toxicity grade): 0 no. (%)
  Hemoglobin Grade 2 (treatment-emergent worst toxicity grade): 0 no. (%)
  Hyperkalemia Grade 1 (treatment-emergent worst toxicity grade): 1 (11) no. (%)
  Hyperkalemia Grade 2 (treatment-emergent worst toxicity grade): 1 (11) no. (%)
  Hypoglycemia Grade 1 (treatment-emergent worst toxicity grade): 3 (33) no. (%)
  Hyponatremia Grade 2 (treatment-emergent worst toxicity grade): 1 (11) no. (%)
  Leukocytes: Above (treatment-emergent nongraded abnormality): 3 (33) no. (%)
  Lymphocytes: Above (treatment-emergent nongraded abnormality): 1 (11) no. (%)
  Lymphocytes: Below (treatment-emergent nongraded abnormality): 0 no. (%)
  Urea: Above (treatment-emergent nongraded abnormality): 0 no. (%)
  Urea: Below (treatment-emergent nongraded abnormality): 0 no. (%)
Low (cohorts 1a,2a,3a), n=9
  Eosinophils/leukocytes: Above (treatment-emergent nongraded abnormality): 2 (22) no. (%)
  Eosinophils/leukocytes: Below (treatment-emergent nongraded abnormality): 0 no. (%)
  Lymphocytes/leukocytes: Above (treatment-emergent nongraded abnormality): 2 (22) no. (%)
  Lymphocytes/leukocytes: Below (treatment-emergent nongraded abnormality): 0 no. (%)
  Monocytes/leukocytes: Above (treatment-emergent nongraded abnormality): 2 (22) no. (%)
  Monocytes/leukocytes: Below (treatment-emergent nongraded abnormality): 2 (22) no. (%)
  Neutrophils/leukocytes: Above (treatment-emergent nongraded abnormality): 0 no. (%)
  Neutrophils/leukocytes: Below (treatment-emergent nongraded abnormality): 3 (33) no. (%)
  Urea: Above (treatment-emergent nongraded abnormality): 1 (11) no. (%)
  Urea: Below (treatment-emergent nongraded abnormality): 1 (11) no. (%)
Low (cohorts 1a,2a,3a), n=11
  Bicarbonate: Above (treatment-emergent nongraded abnormality): 1 (9) no. (%)
  Bicarbonate: Below (treatment-emergent nongraded abnormality): 0 no. (%)
Low (cohorts 1a,2a,3a), n=12
  Alkaline phosphatase: Above (treatment-emergent nongraded abnormality): 1 (8) no. (%)
  Alkaline phosphatase: Below (treatment-emergent nongraded abnormality): 0 no. (%)
  Chloride: Above (treatment-emergent nongraded abnormality): 1 (8) no. (%)
